We go through 97 compounds from ChEMBL document CHEMBL4513216, “Probing the Open Global Health Chemical Diversity Library for Multistage-Active Starting Points for Next-Generation Antimalarials” (ACS Infect Dis, 2020).

The nature of this series: Toxicity liver stage against HepG2, at 10uM. The arrangement: test concentration 10 uM, cell line HepG2-A16-CD81EGFP. The settings on record: human, HepG2-A16-CD81EGFP cells; read-out: INHIBITION
It counts as cell-based. The method, boiled down:
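Uninfected HepG2-A16-CD81EGFP cells, 3 × 10^3 per well, 1536-well, plated on prespotted compound at 10 μM final, parasite-free screening media added to match infected plates; puromycin 10 μM positive, DMSO 0.5% negative; run in parallel with 48 h PbLuc assay at 37 °C, 5% CO2; viability by CellTiter-Glo luminescence, normalized to controls.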
As for `O=C(c1cn(CC(=O)N2CCCCC2)c2ccccc12)C1CC1`, the cytotoxicity at 10 µM came to 9.14%.

As for `CC(=O)N1CCC(NC2(Cc3cc(C(C)(C)O)on3)COC2)CC1`, the cytotoxicity at 10 µM is -1.09%.

`FC(F)(F)c1ccc(-c2c[nH]c([C@@H]3COCCN3)n2)cc1`: the cytotoxicity at 10 µM was found to be 1.05%.

In the case of `Cc1nn(C)cc1CN1CCCCCC1c1ccc(Cl)cc1` (configuration not stated), the cytotoxicity at 10 µM worked out at 4.93%.

As to `CC(=O)N1CCN(C(=O)Cc2cnc(-c3c(Cl)cccc3Cl)s2)CC1`, the cytotoxicity at 10 µM was 7.27%.

With `CC(C)NC(=O)c1csc(NC2CC2)n1`, the cytotoxicity at 10 µM is -2.72%.

Take `CN1CCN(C(=O)c2cc3sccc3n2Cc2ccc(Cl)cc2)CC1`: the cytotoxicity at 10 µM was 1.05%.

Take `CC1CC(=O)c2cc(C(=O)N3CCOCC3)c(=O)[nH]c2C1` (configuration not stated): the cytotoxicity at 10 µM was -3.06%.

On to `COc1c[nH]c(C(=O)N2CCN(c3ccc(Cl)cc3)CC2)cc1=O`, for which the cytotoxicity at 10 µM was 4.42%.

As to `CC(=O)Nc1cnc(-n2ccnc2)nc1`, the cytotoxicity at 10 µM was -1.25%.

Turning to `O=C(NCCC(O)c1ccoc1)Nc1cccs1` (configuration not stated), the cytotoxicity at 10 µM was -2.55%.

Turning to `Cn1nc(CNC(=O)C2CCCCC2)cc1C1CC1`, the cytotoxicity at 10 µM was -4.56%.

In the case of `O=C1[C@H]2CN(S(=O)(=O)c3cccs3)C[C@H]2CN1CC1CC1`, the cytotoxicity at 10 µM was determined as 2%.

`O=C(NC1CC1)N1Cc2[nH]nc(COCC3CC3)c2C1`: the cytotoxicity at 10 µM turned out to be 13.6%.

Take `Fc1cccnc1N1CCC2(CNCCC2(F)F)C1` (configuration not stated): the cytotoxicity at 10 µM was -7.15%.

For `O=S(=O)(C1CC1)N1CCc2ncc(Cn3cncn3)n2CC1`, the cytotoxicity at 10 µM stood at 3.62%.

`COc1ncnc2c1CCN(c1cccc(F)c1)CC2`: the cytotoxicity at 10 µM came to 10.7%.

Turning to `COCCO[C@H]1CCN(c2ccc(C)nn2)[C@H]1Cc1cnn(C)c1`, the cytotoxicity at 10 µM is 2.5%.

As to `COCCN1C[C@@H](C)[C@@]2(COCCN(C(=O)c3ccoc3)C2)C1`, the cytotoxicity at 10 µM came out at 7.4%.

Turning to `COc1cc(Cl)c(C)cc1-n1nnc(C(=O)O)c1-c1ccncc1`, the cytotoxicity at 10 µM came to 4.74%.

Regarding `CC(C)C(NC(=O)N1CCN(c2ccc(Cl)cc2)CC1)C(=O)NC1CC1` (configuration not stated), the cytotoxicity at 10 µM was found to be 23.6%.

Consider `O=C(NCc1ccco1)[C@H]1C[C@H]2OCC[C@H]2N(C(=O)c2ccco2)C1`, for which the cytotoxicity at 10 µM is 2.79%.

As to `CCOc1cc(C(=O)n2cc(C)cn2)cc(OCC)c1OCC`, the cytotoxicity at 10 µM amounted to 8.29%.

Turning to `COc1cccc(CNCc2ccc(F)c(Cl)c2)c1O`, the cytotoxicity at 10 µM is -13.7%.

Regarding `C=C(C)Cn1nc(C)c(CN2CCN(C3CCCCC3)C(=O)C2)c1C`, the cytotoxicity at 10 µM is 4.59%.

For the compound `Cc1ccc(CN2CCOCC2c2[nH]ncc2C)cn1` (configuration not stated), the cytotoxicity at 10 µM came out at 4.52%.

`Cc1nc(-c2c(C)noc2C)cc(C2CCN(CC(=O)N(C)C)CC2)n1`: the cytotoxicity at 10 µM came to 5.84%.

`O=C(c1cncs1)N1CCOCC(Cc2ccccn2)C1` (configuration not stated): the cytotoxicity at 10 µM stood at 0.105%.

For `Cc1cc(C)n(C2CCN(Cc3nc4ccccc4n3C)CC2)n1`, the cytotoxicity at 10 µM came out at 1.64%.

With `O=C(NCc1ccccn1)c1cncc(C2CCCN2)n1` (configuration not stated), the cytotoxicity at 10 µM is 3.6%.

As for `COc1nc(N2CCNCC2)ncc1Br`, the cytotoxicity at 10 µM was 5.2%.

As for `O=C1NCCCCC1Sc1ccccc1F` (configuration not stated), the cytotoxicity at 10 µM was 9.43%.

For `CCc1noc(CSc2n[nH]c(-c3ccccn3)n2)n1`, the cytotoxicity at 10 µM is 5.49%.

For `O=C(Cn1nnn(-c2cccs2)c1=O)NCC1CCOC1` (configuration not stated), the cytotoxicity at 10 µM is -40.4%.

Turning to `CCS(=O)(=O)CCN1CCN(C2CCC(C(C)C)CC2)CC1` (configuration not stated), the cytotoxicity at 10 µM is 7.76%.

As for `O=C1CC2(CCSC2)C(=O)N1Cc1coc(-c2ccccc2)n1` (configuration not stated), the cytotoxicity at 10 µM came out at 5.57%.

As to `NC(=O)c1ccc(NC(=O)c2ccncc2Cl)cn1`, the cytotoxicity at 10 µM was determined as 8.29%.

Consider `Cc1noc(C)c1CNC(=O)Nc1ccc(N2CCOC2=O)cc1`, for which the cytotoxicity at 10 µM is -2.93%.

For the compound `COc1ccccc1CC1CCN(C(=O)CCc2ccccn2)CC1`, the cytotoxicity at 10 µM was -3.2%.

`CCOC(C)C(=O)NS(=O)(=O)c1cccc2cc(C)cnc12` (configuration not stated): the cytotoxicity at 10 µM was -3.14%.

For the compound `CCOC(=O)c1nnc2ccccc2c1N1CCN(C(C)C)CC1`, the cytotoxicity at 10 µM was -1.54%.

As to `Cn1cc(C2CCCN2C(=O)Cc2coc(-c3ccccc3)n2)cn1` (configuration not stated), the cytotoxicity at 10 µM came to 4.14%.

As for `COc1cc(OC)cc(N2CCC(NCc3cc[nH]n3)C2)c1` (configuration not stated), the cytotoxicity at 10 µM was determined as 2.55%.

As for `Clc1cnccc1N1CCCC2(CCCOC2)C1` (configuration not stated), the cytotoxicity at 10 µM is -2.35%.

As for `Cc1ccc(C(=O)NC2CCN(Cc3nc(C(C)C)no3)CC2)s1`, the cytotoxicity at 10 µM came out at 3.82%.

With `CCN(CC1CCOC1)C(=O)c1ccc(N(C)C)cc1F` (configuration not stated), the cytotoxicity at 10 µM came to 3.54%.

Consider `CCCNC(=O)Cc1c(C)nc2c(c1C)c(=O)[nH]n2C`, for which the cytotoxicity at 10 µM came out at 11.4%.

Regarding `COc1ccc(F)cc1CSCC(=O)N(C)CCC#N`, the cytotoxicity at 10 µM was -2.32%.

`COc1ccccc1S(=O)(=O)CCOC(C)C`: the cytotoxicity at 10 µM is 6.24%.

Regarding `CCN(Cc1ccoc1)C(=O)c1cc(S(N)(=O)=O)c(C)o1`, the cytotoxicity at 10 µM was -2.98%.

Consider `O=C(C(C1CC1)C1CC1)N1CCC(n2ccnn2)CC1`, for which the cytotoxicity at 10 µM is -45.7%.

Take `CCOC(C(=O)N1CCn2c(nnc2C(C)C)C1)c1ccccc1` (configuration not stated): the cytotoxicity at 10 µM came out at 3.84%.

Consider `O=C(NCCNc1ccccn1)NCC1CCS(=O)(=O)C1` (configuration not stated), for which the cytotoxicity at 10 µM was found to be 1.48%.

`COCCN(C)S(=O)(=O)c1cc(C)cc(F)c1`: the cytotoxicity at 10 µM turned out to be 3.49%.

As to `CCC(C)N(C)S(=O)(=O)c1ccc(CCNC(C)=O)s1` (configuration not stated), the cytotoxicity at 10 µM was -3.45%.

For the compound `Cc1cccc(C(=O)N2C[C@@H]3OCCN(CCN4CCCC4)[C@@H]3C2)n1`, the cytotoxicity at 10 µM was -65%.

On to `CC1=N[C@@]2(CC[C@@H]3CN(C(=O)NCCc4ccccc4)C[C@@H]32)C(=O)N1`, for which the cytotoxicity at 10 µM is -75.4%.

Take `CS(=O)(=O)NC[C@]12COC[C@H]1CN(C(=O)C1CCCCC1)C2`: the cytotoxicity at 10 µM worked out at 3.34%.

With `O=C(NCC1CC1)C1=NOC2(CCN(S(=O)(=O)c3cccs3)C2)C1` (configuration not stated), the cytotoxicity at 10 µM turned out to be 0.693%.

Consider `CCCOc1cccc(-c2nc3c([nH]2)CCNC3)c1`, for which the cytotoxicity at 10 µM is -3.38%.

With `Cc1cccc(CNC2CC(=O)N(Cc3cccc(F)c3)C2)c1` (configuration not stated), the cytotoxicity at 10 µM amounted to 1.22%.

On to `COc1ccc2c(c1)C(C(=O)N(C)CCn1ccnc1C)CC(=O)N2` (configuration not stated), for which the cytotoxicity at 10 µM is -44.8%.

With `CCSCC(C)NCc1cc(-c2ccco2)on1` (configuration not stated), the cytotoxicity at 10 µM came to 1.29%.

Take `COc1ccc(Cc2nc3c([nH]2)CC(C)(C)CNC3=O)cc1OC`: the cytotoxicity at 10 µM was -3.04%.

Regarding `Cc1cc(C)cc(C(C(=O)O)N(C)CCCN2CCOCC2)c1` (configuration not stated), the cytotoxicity at 10 µM amounted to 6.03%.

Consider `O=C(C1COc2ccccc2O1)N1Cc2cnn(CCO)c2C1` (configuration not stated), for which the cytotoxicity at 10 µM is -3.12%.

As to `Cc1ccc(-c2ccnc(N[C@H]3COC[C@@H]3N3CCCCC3)n2)c(C)n1`, the cytotoxicity at 10 µM turned out to be 3.46%.

For `O=C(C1CC12CCC2)N1CCC(n2cc(-c3ccsc3)nn2)CC1` (configuration not stated), the cytotoxicity at 10 µM worked out at 5.85%.

With `CN(C)CCN(C)C[C@@H]1CN(Cc2cccc(O)c2)C[C@@H]1CO`, the cytotoxicity at 10 µM is 0.972%.

For the compound `Cc1[nH]c(-c2ccccc2)nc1C(=O)N1CCc2[nH]cnc2C1C(=O)O` (configuration not stated), the cytotoxicity at 10 µM came out at 2.43%.

For the compound `Oc1cc(CNCCN2CCCCC2)nc2c(F)cccc12`, the cytotoxicity at 10 µM is -1.16%.

On to `COc1cccc(OCC2CCCN(C(=O)c3ncc(F)cc3F)C2)c1` (configuration not stated), for which the cytotoxicity at 10 µM came to 6.35%.

On to `CCc1noc(CN(CC)C(=O)CC2C(=O)NCCN2CC(C)(C)C)n1` (configuration not stated), for which the cytotoxicity at 10 µM came to 1.83%.

With `Cc1nc(N2CCN(C)CC2)ncc1C(=O)N1CCC(O)(CO)CC1`, the cytotoxicity at 10 µM is -0.395%.

For `Cc1cc(N2CCC3(CCC(=O)N(CC4CC4)C3)CC2)nc(N)n1`, the cytotoxicity at 10 µM was 6.92%.

On to `Cc1nn(C)c(C)c1C(=O)NCc1ccnc(OCC(F)(F)F)c1`, for which the cytotoxicity at 10 µM was -10.7%.

Regarding `Cc1nc(C)n(C2CCCN(C(=O)CCCOc3ccccc3)C2)n1` (configuration not stated), the cytotoxicity at 10 µM is -12.7%.

As for `COCc1nc(C(=O)NS(=O)(=O)c2ccc(C)cc2C)cs1`, the cytotoxicity at 10 µM was -4.35%.

As for `N#CC1(C(=O)N2CCN(c3nccs3)CC2)CCCCC1`, the cytotoxicity at 10 µM was -8.24%.

Turning to `CSCc1cccc(C(=O)N2CCN(CC(C)O)CC2)c1` (configuration not stated), the cytotoxicity at 10 µM is -5.31%.

On to `CN(CC(=O)N1CCCN(Cc2cscn2)CC1)c1cnccn1`, for which the cytotoxicity at 10 µM is -7.81%.

`O=C(C1CC1)N1CCC2(CCCN2Cc2ccc(F)cc2)CC1`: the cytotoxicity at 10 µM turned out to be 3.35%.

As to `CCC(=O)N1CCC2(CC1)C(=O)N(C)CCN2Cc1csc(C)n1`, the cytotoxicity at 10 µM turned out to be 5.59%.

Regarding `Cn1cc(CN2CCC3(CC2)CC(Nc2nccs2)CO3)cn1` (configuration not stated), the cytotoxicity at 10 µM was -79.6%.

For the compound `CN(C)C[C@H]1OC[C@@H]2CCN(C(=O)Cc3cccs3)C[C@@H]21`, the cytotoxicity at 10 µM came out at 7.13%.

Turning to `Brc1cc(CNCc2nnc3n2CCC3)cs1`, the cytotoxicity at 10 µM is -6.22%.

`COc1cc(N2CCC3(CCCN3Cc3cnn(C)c3)CC2)ncn1`: the cytotoxicity at 10 µM is 6.5%.

Take `CC(C)CN1CC[C@@H]2[C@@H]1CCN2S(=O)(=O)c1cn(C)cn1`: the cytotoxicity at 10 µM amounted to 7.86%.

On to `CCc1ncnc2c1CCN(Cc1cccs1)CC2`, for which the cytotoxicity at 10 µM was 4.98%.

As for `O=C(C1CCOCC1)N1C[C@H]2CCC[C@@]2(COc2ccccn2)C1`, the cytotoxicity at 10 µM is -0.587%.

As to `CCN1C[C@H]2C3(CCN(S(=O)(=O)CC)CC3)CC[C@@]2(C(=O)N(C)C)C1`, the cytotoxicity at 10 µM turned out to be 2.84%.

In the case of `O=C(c1cnccn1)N1CCOC2(CCN(Cc3ccsc3)CC2)C1`, the cytotoxicity at 10 µM was -4.45%.

As to `CNC(=O)CN1CCO[C@H]2CN(CC3CCOCC3)C[C@H]21`, the cytotoxicity at 10 µM turned out to be 12.5%.

For `Cc1ccc(CN2CCc3ncnc(-c4ccc(F)cc4)c3CC2)o1`, the cytotoxicity at 10 µM is -9.49%.

`CO[C@@H]1CCN(S(=O)(=O)c2cccs2)[C@H]1Cc1cccnc1`: the cytotoxicity at 10 µM was -80.3%.

As to `O=C(NC1CC1)N1CCCC2(CCCCN2)C1` (configuration not stated), the cytotoxicity at 10 µM is 8.77%.

As to `O=C(CC1[C@H]2CN(c3ncccn3)C[C@@H]12)Nc1cccnc1` (some centres not stated), the cytotoxicity at 10 µM was -1.55%.
